Data reported in ChEMBL document CHEMBL1148955, “Chemical constituents from the Colombian medicinal plant Maytenus laevis” (2004).
Active and inactive are the calls of the source. The rule behind the calls is not given here.

What was measured:
PBMC [1] = test: Induction of IL6 production in human PBMC at 1 ug/ml after 48 hrs by ELISA; type: functional
In short: (§1)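 PBMCs were isolated from heparinized venous blood by Ficoll-Hypaque density gradient centrifugation. Cells were cultured at 1 × 10^6/mL in RPMI 1640 with 10% fetal calf serum, with or without compound at 1 or 10 µg/mL, for 48 h at 37 °C. Cytokines in the culture supernatants were measured by commercial ELISA kits.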

PBMC [2] = test: Induction of IL12 production in human PBMC at 10 ug/ml after 48 hrs by ELISA; type: functional; in short: as §1
PBMC [3] = test: Induction of IL6 production in human PBMC at 10 ug/ml after 48 hrs by ELISA; type: functional; in short: as §1
PBMC [4] = test: Induction of IL4 production in human PBMC at 1 ug/ml after 48 hrs by ELISA; type: functional, cell-based; in short: as §1
PBMC [5] = test: Induction of IL4 production in human PBMC at 10 ug/ml after 48 hrs by ELISA; type: functional, cell-based; in short: as §1
PBMC [6] = test: Induction of TNFalpha production in human PBMC at 10 ug/ml after 48 hrs by ELISA; type: functional; in short: as §1
PBMC [7] = test: Induction of IFN-gamma production in human PBMC at 1 ug/ml after 48 hrs by ELISA; type: functional, cell-based; in short: as §1
PBMC [8] = test: Induction of IFN-gamma production in human PBMC at 10 ug/ml after 48 hrs by ELISA; type: functional, cell-based; in short: as §1
PBMC [9] = test: Induction of IL12 production in human PBMC at 1 ug/ml after 48 hrs by ELISA; type: functional; in short: as §1
PBMC [10] = test: Induction of IL10 production in human PBMC at 1 ug/ml after 48 hrs by ELISA; type: functional, cell-based; in short: as §1
PBMC [11] = test: Induction of TNFalpha production in human PBMC at 1 ug/ml after 48 hrs by ELISA; type: functional; in short: as §1
PBMC [12] = test: Induction of IL10 production in human PBMC at 10 ug/ml after 48 hrs by ELISA; type: functional, cell-based; in short: as §1

Structure (SMILES) | Activity (PBMC [1]) [pg/mL] | Activity (PBMC [2]) [pg/mL] | Activity (PBMC [3]) [pg/mL] | Activity (PBMC [4]) | Activity (PBMC [5]) | Activity (PBMC [6]) [pg/mL] | Activity (PBMC [7]) | Activity (PBMC [8]) | Activity (PBMC [9]) [pg/mL] | Activity (PBMC [10]) | Activity (PBMC [11]) [pg/mL] | Activity (PBMC [12])
C[C@@H]1[C@@]23CC[C@H]4[C@@](C)(CC[C@@]5(C)[C@@H]6C[C@](C)(C(=O)O)CC[C@]6(C)CC[C@]45C)[C@@H]2CC[C@@]1(O)OC3 [SALASPERMIC ACID] | 857.3 | <7.8 | 109.6 | inactive | inactive | <7.8 | inactive | inactive | 21.6 | inactive | 54.5 | inactive
COc1cc(C(=O)O[C@@H]2C[C@](C)(O)[C@H]3[C@H](O[C@@H]4O[C@H](CO)[C@@H](O)[C@H](O)[C@H]4O)OC=C[C@H]32)ccc1O | <7.8 | <7.8 | <7.8 | inactive | inactive | <7.8 | inactive | inactive | <7.8 | inactive | <7.8 | inactive
CC1(C)[C@@H](O)CC[C@]2(C)[C@H]3CC=C4[C@@H]5C[C@@]6(C)C[C@H](OC6=O)[C@]5(C)CC[C@@]4(C)[C@]3(C)CC[C@@H]12 [3-EPIABRUSLACTONE A] | <7.8 | <7.8 | 308.4 | inactive | inactive | <7.8 | inactive | inactive | <7.8 | inactive | <7.8 | inactive
C[C@H]1[C@H](C)CC[C@]2(CO)CC[C@]3(C)C(=CC[C@@H]4[C@@]5(C)CC[C@H](OC(=O)/C=C/c6ccc(O)c(O)c6)C(C)(C)[C@@H]5CC[C@]43C)[C@H]12 | 28.5 | <7.8 | 607.1 | inactive | inactive | 27.9 | inactive | inactive | <7.8 | inactive | <7.8 | inactive
CC1(C)[C@@H](O)CC[C@]2(C)[C@H]3CC=C4[C@H]5C[C@](C)(C(=O)O)CC[C@]5(C)CC[C@@]4(C)[C@]3(C)CC[C@@H]12 [EPIKATONIC ACID] | 16.2 | <7.8 | 22.9 | inactive | inactive | <7.8 | inactive | inactive | <7.8 | inactive | <7.8 | inactive
C[C@@H]1O[C@@H](O[C@@H]2[C@@H](O)[C@H](OCCc3ccc(O)c(O)c3)O[C@H](COC(=O)/C=C/c3ccc(O)c(O)c3)[C@H]2O)[C@H](O)[C@H](O)[C@H]1O [ISOACTEOSIDE] | 101.5 | <7.8 | 175.5 | inactive | inactive | <7.8 | inactive | inactive | <7.8 | inactive | <7.8 | inactive
COc1c(O)cc([C@H]2Oc3cc(O)cc(O)c3C[C@H]2O)cc1O | <7.8 | <7.8 | 662.9 | inactive | inactive | <7.8 | inactive | inactive | <7.8 | inactive | <7.8 | inactive
CC(C)c1cc2c(cc1O)[C@@]1(C)CCC[C@](C)(C(=O)O)[C@@H]1CC2 [LAMBERTIC ACID] | 59.8 | <7.8 | 1454.4 | inactive | inactive | <7.8 | inactive | inactive | <7.8 | inactive | <7.8 | inactive
COc1c(O)cc(-c2oc3cc(O)cc(O)c3c(=O)c2O)cc1O [MEARNSETIN] | 783.6 | <7.8 | 203.4 | inactive | inactive | <7.8 | inactive | inactive | 14.3 | inactive | 31.3 | inactive
CC(=O)O[C@@H]1[C@@H]2[C@@H](OC(C)=O)[C@@]34O[C@@]2(C)COC(=O)c2cccnc2C(C)C(C)C(=O)O[C@@H]([C@H](O)[C@H](OC(C)=O)[C@@]3(COC(=O)c2ccccc2)[C@@H]1OC(C)=O)[C@]4(C)O (stereo not given in full) | 136.1 | <7.8 | 110.1 | inactive | inactive | <7.8 | inactive | inactive | <7.8 | inactive | <7.8 | inactive
